The list is not random: actives were taken first. Their share in the collection is about 2.3%.
TRPC4 block = TRPC4 (mouse) channel inhibition; AID 2247; B-score at 10 µM; hit rate 0.39% among 300,000; Q9QUQ5; HEK293 TRPC4beta/mu-opioid, DAMGO-evoked Fluo4 calcium flux; hits give low values;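 active = B-score over 3 SD under the library average, no early fluorescence shift, positive overall ratio signal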
Target sequence (Q9QUQ5 whole entry, looked up): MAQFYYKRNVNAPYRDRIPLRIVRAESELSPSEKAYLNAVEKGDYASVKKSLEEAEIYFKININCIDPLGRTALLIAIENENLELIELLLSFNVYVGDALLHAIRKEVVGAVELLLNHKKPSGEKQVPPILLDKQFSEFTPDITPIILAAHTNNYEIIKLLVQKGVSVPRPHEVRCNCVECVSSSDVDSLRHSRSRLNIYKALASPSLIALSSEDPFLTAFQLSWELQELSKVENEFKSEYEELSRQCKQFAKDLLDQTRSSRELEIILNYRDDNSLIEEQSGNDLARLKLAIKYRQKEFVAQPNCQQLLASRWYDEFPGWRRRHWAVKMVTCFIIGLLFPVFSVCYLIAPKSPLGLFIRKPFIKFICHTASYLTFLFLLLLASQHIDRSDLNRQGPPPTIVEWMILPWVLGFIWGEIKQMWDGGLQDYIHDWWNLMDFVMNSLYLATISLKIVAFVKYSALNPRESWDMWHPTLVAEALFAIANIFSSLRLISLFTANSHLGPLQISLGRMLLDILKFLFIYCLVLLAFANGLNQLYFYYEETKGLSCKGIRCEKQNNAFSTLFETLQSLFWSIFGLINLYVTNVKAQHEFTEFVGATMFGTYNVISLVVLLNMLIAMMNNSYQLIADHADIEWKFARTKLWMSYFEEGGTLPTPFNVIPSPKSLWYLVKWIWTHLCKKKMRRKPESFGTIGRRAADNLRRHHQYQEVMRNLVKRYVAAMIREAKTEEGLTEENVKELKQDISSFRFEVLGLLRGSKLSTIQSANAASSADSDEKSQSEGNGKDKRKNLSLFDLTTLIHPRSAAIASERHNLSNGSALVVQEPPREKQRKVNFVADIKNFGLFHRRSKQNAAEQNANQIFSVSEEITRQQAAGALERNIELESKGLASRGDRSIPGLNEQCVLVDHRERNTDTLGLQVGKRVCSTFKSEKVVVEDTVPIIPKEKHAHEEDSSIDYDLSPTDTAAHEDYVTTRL
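Assay system: Stable TRPC4beta/mu-opioid receptor HEK293 cells | Reagent: DAMGO in two steps, submaximal then maximal | Compound dosing: Single concentration per test compound | Signal: Fluo4 Ca2+ flux fluorescence | Evaluation: Per-well B score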
TRPC4 potent = TRPC4 (mouse) allosteric potentiation; HEK293 TRPC4beta/mu-opioid, DAMGO EC20, Fluo-4 Ca2+ flux; hits give high values; B-score at 10 µM; hit rate 0.42% among 310,000; AID 2227;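 active = B-score of calcium response area above 5 SD of library B-scores, with initial fluorescence ratio within 5 SD of library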;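 also: B-score of integrated fluorescence ratio over time as area under calcium response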
TRPC6 act = activates the mouse TRPC6 cation channel | hit rate 0.13% among 310,000 | HEK293-TRPC6 membrane potential dye fluorescence; hits give high values | Q61143 | B-score at 10 µM;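 active = B-score of the integrated fluorescence ratio above library mean plus 3 SD, and starting fluorescence ratio within library mean plus 5 SD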;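 also: higher score means more depolarization so channel activation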
TRPC4 agonist = TRPC4 (mouse) channel activation. Q9QUQ5. HEK293 TRPC4beta/mu-opioid, Fluo4 calcium fluorescence; hits give high values. B-score at 10 µM. hit rate 0.49% among 310,000. AID 2237;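 active = B-score above 5 SD of library B-scores, and initial fluorescence ratio not above library mean plus 5 SD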;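 also: positive B-score marks a calcium rise read as TRPC4 activation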
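Technique: kinetic Fluo4 calcium fluorescence; Test system: TRPC4beta and mu-opioid receptor HEK293 stable cells; Measure: B-scored integrated calcium fluorescence ratio; Benchmarks: low control buffer alone, high control maximal DAMGO; Schedule: 45 min room-temperature Fluo4 loading, 110 s read.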
TRPC6 inh = mouse TRPC6 channel inhibition | B-score at 10 µM | Q61143 | HEK293-TRPC6, membrane potential dye, ACh-evoked depolarization; hits give low values | hit rate 1.1% among 310,000;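 active = B-score under library mean minus 3 SD, initial fluorescence not abnormally high, positive integrated signal ratio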;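 also: B-score derived from integrated fluorescence ratio over the kinetic read; more negative B-score means stronger inhibition of depolarization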
TRPC4 sel inh 2 = second selectivity test of TRPC6 inhibitors: effect on mouse TRPC4; HEK293 TRPC4/MOR, membrane potential dye fluorescence; channel activated by saturating DAMGO dose; inhibition, % at 10 µM; AID 2776; shares compounds with TRPC6 inh; hit rate 42% among 920;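 active = compounds whose fluorescence signal differed from control wells by over 3 SD, either direction, in both duplicate plates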
TRPC4 spec = mouse TRPC4 off-target activity of TRPC6 inhibitors; shares compounds with TRPC6 inh; HEK293 TRPC4/mu-opioid, membrane potential fluorescence; activity change, negative = inhibition, % at 10 µM; hit rate 61% among 920;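 active = rise or fall in signal beyond 3 SD of buffer-only wells in both replicate plates, either sign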;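 also: integrated kinetic ratio of fluorescence range over baseline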
HEK293 MPD ctr 2-1 = second check of TRPC6 inhibitor effects in parental HEK293 cells. shares compounds with TRPC6 inh. parental HEK293 membrane potential dye fluorescence; maximal acetylcholine challenge after compound addition. signal change vs control, % at 10 µM. hit rate 31% among 920;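 active = membrane potential signal moving either way by over 3 SD of the maximum-effect control, in both duplicate plates, meaning non-specific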
HEK293 MPD ctr-1 = checks TRPC6 inhibitor effects in parental HEK293 cells. shares compounds with TRPC6 inh. parental HEK293 membrane potential dye fluorescence. membrane potential signal change, % at 10 µM. hit rate 60% among 920. AID 2780;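 active = membrane potential signal shifting up or down by more than 3 SD of buffer-only wells, on both duplicate plates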
HEK293 MPD ctr-2 = parental HEK293 nonspecific activity of TRPC6 modulators. membrane potential signal change, % at 10 µM. membrane potential dye fluorescence. shares compounds with TRPC6 inh. hit rate 51% among 2,400. AID 488924;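 active = membrane potential signal moves up or down beyond 5 SD from buffer-only wells, on both duplicate plates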
HEK293 MPD ctr 2-2 = parental HEK293 nonspecific activity of TRPC6 modulators, second screen; AID 488926; inhibition, % at 10 µM; shares compounds with TRPC6 inh; membrane potential dye fluorescence; after compound, maximal acetylcholine stimulation; hit rate 14% among 2,400;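 active = membrane potential signal drops by more than 5 SD from the mean control signal, in both duplicate plates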;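 also: plate controls were acetylcholine ECmax control wells for no effect and buffer only wells for full effect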
TRPC4/MOR mod = selectivity of TRPC6 modulators against mouse TRPC4. shares compounds with TRPC6 inh. HEK293 TRPC4/mu-opioid, membrane potential fluorescence. percent change from control (negative = decrease, positive = increase), % at 10 µM. hit rate 69% among 2,400. AID 488927;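 active = membrane potential signal moved up or down beyond 5 SD of buffer control wells, in both duplicate plates, actives on both sides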;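 also: plate controls were assay buffer wells for no effect and DAMGO maximal-effect wells for full effect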
TRPC4/MOR inh 2 = second selectivity test of TRPC6 modulators against mouse TRPC4; shares compounds with TRPC6 inh; HEK293 TRPC4/mu-opioid, membrane potential dye fluorescence; stimulated with maximal-effect DAMGO; inhibition, % at 10 µM; hit rate 55% among 2,400;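 active = drop in membrane potential signal beyond 5 SD of the control wells in both duplicate plates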;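 also: TRPC4 counter screen for TRPC6 hits run under conditions tuned for TRPC6 not TRPC4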
TRPC6 block conf = confirmation of mouse TRPC6 inhibitors; shares compounds with TRPC6 inh; HEK293-TRPC6, membrane potential dye, ACh-evoked depolarization; inhibition, % at 10 µM; hit rate 43% among 3,300; AID 488960;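 active = fluorescence ratio falls more than 5 SD below the full-stimulation control mean, in both duplicate runs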;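 also: integrated fluorescence ratio of peak minus minimum over baseline after agonist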
TRPC6 act conf = mouse TRPC6 activator confirmation; shares compounds with TRPC6 inh; HEK293-TRPC6 membrane potential dye fluorescence, FDSS; activation, % at 10 µM; hit rate 11% among 2,800;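 active = ratio signal rise beyond 5 SD above unstimulated control wells' mean, seen in both duplicate runs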;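 also: plate controls were buffer EC0 wells for no effect and acetylcholine ECmax response for full effect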
* hit, by the source's call; i = inactive; x = no result shown; + = active, no number.

SMILES | TRPC4 block | TRPC4 potent | TRPC6 act | TRPC4 agonist | TRPC6 inh | HEK293 MPD ctr-2 | HEK293 MPD ctr 2-2 | TRPC4/MOR mod | TRPC4/MOR inh 2 | TRPC6 block conf | TRPC6 act conf | others
COc1ccc(CCn2c(=N)c(C(=O)NC3CCCC3)cc3c(=O)n4ccccc4nc32)cc1 | i | i | i | i | -6.5* | 169%* | 114%* | 26%* | 86%* | 64%* | i
Cc1cc(C(=O)CN2C(=O)NC(CC(C)C)C2=O)c(C)n1-c1ccccc1F (configuration not stated) | i | i | i | i | i | x | x | x | x | x | x
COCCNC(=S)N1CCCN(c2nc3cc(C)ccc3cc2C#N)CC1 | i | i | 12* | i | i | i | i | i | 34%* | x | 136%*
CCN(CC)CCSc1nnc2c3cc(C)ccc3n(Cc3ccccc3)c2n1 | i | i | i | i | -7.1* | x | x | x | x | i | i | TRPC4 sel inh 2=27%*;TRPC4 spec=14%*;HEK293 MPD ctr 2-1=i;HEK293 MPD ctr-1=-213%*
CCC(C)Nc1nc(-c2ccccn2)nc2ccccc12 (configuration not stated) | i | i | i | i | -5.2* | -274%* | i | -40%* | 53%* | i | i
COc1ccccc1C1CCN(Cc2ccc(Cl)c(Cl)c2)CC1 | i | i | i | i | i | x | x | x | x | x | x
COC(=O)CSc1nc2cc(OC)ccc2n1C | i | i | i | i | i | x | x | x | x | x | x
Cc1cccc(-c2nc(NCCCN(C)C)c3ccccc3n2)c1 | i | i | i | i | -7.9* | x | x | x | x | 76%* | i | TRPC4 sel inh 2=50%*;TRPC4 spec=-20%*;HEK293 MPD ctr 2-1=i;HEK293 MPD ctr-1=-242%*
COc1ccc2c(C)c(CC(=O)N3CCN(C(=O)C4COc5ccccc5O4)CC3)c(=O)oc2c1 (configuration not stated) | i | i | i | i | -5.3* | 238%* | i | 44%* | i | i | x
Cc1c(/C=N/Nc2nc3ccccc3[nH]2)c2ccccc2n1C | i | i | i | i | -15* | -192%* | 74%* | -40%* | 97%* | 68%* | i
NCCNc1ccc(C(=O)N2c3ccccc3Sc3ccccc32)cc1[N+](=O)[O-] | i | i | i | i | -6.2* | i | i | -10%* | 60%* | 54%* | i
Cc1ccc(N(CC(=O)NCc2ccccn2)S(=O)(=O)c2ccccc2)cc1C | i | i | i | i | i | x | x | x | x | x | x
O=C(Nc1nc2ccccc2n1CCN1CCCCC1)c1ccc(Cl)cc1 | i | i | i | i | i | x | x | x | x | x | x
